The source made the active and inactive calls.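 Rule for the calls: active = cell kill with TRAIL plus compound beats the two separate kills summed, at every dose, and climbs with dose; inactive = the rest.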
Tested on: 184B5 cells, TRAIL potentiation, ATPlite cytotoxicity, 24 h
Assay: normal mammary cell killing with TRAIL – 184B5 normal mammary epithelial cells, counter-screen for TRAIL sensitizer project, confirmation (AID 1745)
Conditions: stronger effect = higher value
Outline: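 material = Normal 184B5 cells | also added = TRAIL at 1000 ng/mL final | doses = compound at final concentrations from 1.25 to 5 µM | incubation = compound 4 h then TRAIL 24 h, 37 °C | detection = ATPLite luminescence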

[1] = compound alone cytotoxicity, at 5 µM
[2] = compound plus TRAIL, at 1.25 µM

| Compound | cytotoxicity with TRAIL (at 5 µM) | cytotoxicity [1] [%] | cytotoxicity (compound alone, at 1.25 µM) [%] | cytotoxicity (compound alone, at 2.5 µM) [%] | cytotoxicity with TRAIL [2] [%] | cytotoxicity with TRAIL (compound plus TRAIL, at 2.5 µM) [%] |
| --- | --- | --- | --- | --- | --- | --- |
| CCSc1nc(-c2ccccc2)nc(C(Cl)Cl)n1 | 25% (inactive) | 11 | 10 | 11 | 21 | 22 |
| CSc1nc(-c2ccccc2)nc(C(Cl)Cl)n1 | 32% (inactive) | 22 | 19 | 22 | 28 | 28 |
| CSc1nc(-c2ccc(C)cc2)nc(C(Cl)Cl)n1 | 41% (inactive) | 9 | 2 | 6 | 35 | 39 |

From PubChem BioAssay AID1745 (Sanford-Burnham Center for Chemical Genomics, 2009)
